# Assay results pooled from the literature.
# Effect on: cell growth or viability
Compound,cell line,test,setting,endpoint,value
CC(=NNC(=S)Nc1ccccc1)c1ccc(Nc2nnc(-c3ccc(Cl)cc3)c3ccccc23)cc1,MCF7,MTT,"1.25 µM, 24 h",viability,27.5%
CCN1[C@@H](C(=O)NC23CCC(C(=O)O)(CC2)CC3)[C@H](c2cccc(Cl)c2F)[C@]2(C(=O)Nc3cc(Cl)ccc32)C12CCCCC2,SJSA-1,resazurin,72 h,IC50,106 nM
COc1cc2c3c(n(CCCNC(C)C)c(=O)c2cc1OC)-c1nc2c(cc1C3=O)OCO2,AMO1,MTS,72 h,IC50,317 nM
Cc1noc2c1-c1ccccc1C(c1ccc(Cl)cc1)=N[C@H]2CC(N)=O,NOMO-1,ATP luminescence,72 h,IC50,387 nM
CC(=NNC(=O)c1ccncc1)c1ccc(Nc2nnc(-c3ccc(Cl)cc3)c3ccccc23)cc1,MCF7,MTT,"10 µM, 24 h",viability,8.76%
Cc1c(C(=O)O)ccc2c3n(nc12)[C@@H]1[C@H](C3)N(CC2CC2)[C@@]2(C(=O)Nc3cc(Cl)ccc32)[C@H]1c1cccc(Cl)c1F,A204,,,GI50,0.28 nM
COc1cc2c3c(n(CCCN4CCOCC4)c(=O)c2cc1OC)-c1nc2c(cc1C3=O)OCO2,THP-1,MTS,72 h,IC50,1320 nM
C=C(F)C(=O)N1CCN(c2nc(OC[C@@H]3CCCN3C)nc3c2CCN(c2cccc4cccc(Cl)c24)C3)C[C@@H]1CC#N,NCI-H441,ATP luminescence,,IC50,3400 nM
CC(=NNC(=O)c1ccccc1O)c1ccc(Nc2nnc(-c3ccc(Cl)cc3)c3ccccc23)cc1,MCF7,MTT,2.5 µM,cell death,38.4%
O=C(NO)c1ccc(CNc2nc3cccc(-c4ccc5c(c4)OCO5)n3n2)cc1,SW-620,SRB,,GI50,450 nM
S=C(Nc1ccccc1)Nc1ccc(Oc2nnc(-c3ccc(Cl)cc3)c3ccccc23)cc1,MCF7,MTT,"0.312 µM, 24 h",viability,100%
CCNCCCn1c2c(c3cc(OC)c(OC)cc3c1=O)C(=O)c1cc3c(nc1-2)OCO3,AMO1,MTS,72 h,IC50,184 nM
C=CC(=O)NC1CCN(c2ncc3ncnc(Nc4ccc(Oc5ccc6c(c5)ncn6C)c(C)c4)c3n2)CC1,HCC1954,,,EC50,5370 nM
COc1cc2c3c(n(CCCn4ccnc4)c(=O)c2cc1OC)-c1nc2c(cc1C3=O)OCO2,AMO1,MTS,72 h,IC50,804 nM
O=C(Nc1ccccc1)Nc1ccc(Oc2nnc(-c3ccc(Cl)cc3)c3ccccc23)cc1,MCF7,MTT,1.25 µM,cell death,96.1%
COc1cc2c3c(n(CCCNCCO)c(=O)c2cc1OC)-c1nc2c(cc1C3=O)OCO2,THP-1,MTS,72 h,IC50,300 nM
CC1(C)CCC2(CC1)N[C@@H](C(=O)N[C@@H]1CC[C@@H](C(N)=O)OC1)[C@H](c1ccnc(Cl)c1F)[C@]21C(=O)Nc2cc(Cl)ccc21,SJSA-1,resazurin,72 h,GI50,75 nM
